Experimental data published in paper PMC9762201 (Current Research in Pharmacology and Drug Discovery, 2022).
Entries after “also recorded” stand apart in the source; their conditions may differ.

What was measured:
α1A-AR [1] = molecular target: T1, α1A-AR (Homo sapiens, UniProt P35348); format: binding
T1 sequence (P35348 1-466): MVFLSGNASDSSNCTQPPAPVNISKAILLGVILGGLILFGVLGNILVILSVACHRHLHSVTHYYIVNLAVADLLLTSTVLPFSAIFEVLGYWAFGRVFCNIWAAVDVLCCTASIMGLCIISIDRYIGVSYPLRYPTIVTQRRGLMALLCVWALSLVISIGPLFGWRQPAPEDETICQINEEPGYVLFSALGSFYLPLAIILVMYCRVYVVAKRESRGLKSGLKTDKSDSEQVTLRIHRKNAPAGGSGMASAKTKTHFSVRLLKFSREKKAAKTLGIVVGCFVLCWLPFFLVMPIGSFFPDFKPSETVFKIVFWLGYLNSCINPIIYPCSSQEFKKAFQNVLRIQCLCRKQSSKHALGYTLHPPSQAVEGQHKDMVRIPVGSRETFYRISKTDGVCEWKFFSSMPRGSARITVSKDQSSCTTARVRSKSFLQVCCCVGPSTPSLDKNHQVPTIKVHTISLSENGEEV

α1B-AR [2] = format: binding; details: 0.5 mM GTP
α1D-AR [3] = molecular target: T2, α1D-AR (Homo sapiens, UniProt P25100); format: binding
T2 sequence (P25100 1-572): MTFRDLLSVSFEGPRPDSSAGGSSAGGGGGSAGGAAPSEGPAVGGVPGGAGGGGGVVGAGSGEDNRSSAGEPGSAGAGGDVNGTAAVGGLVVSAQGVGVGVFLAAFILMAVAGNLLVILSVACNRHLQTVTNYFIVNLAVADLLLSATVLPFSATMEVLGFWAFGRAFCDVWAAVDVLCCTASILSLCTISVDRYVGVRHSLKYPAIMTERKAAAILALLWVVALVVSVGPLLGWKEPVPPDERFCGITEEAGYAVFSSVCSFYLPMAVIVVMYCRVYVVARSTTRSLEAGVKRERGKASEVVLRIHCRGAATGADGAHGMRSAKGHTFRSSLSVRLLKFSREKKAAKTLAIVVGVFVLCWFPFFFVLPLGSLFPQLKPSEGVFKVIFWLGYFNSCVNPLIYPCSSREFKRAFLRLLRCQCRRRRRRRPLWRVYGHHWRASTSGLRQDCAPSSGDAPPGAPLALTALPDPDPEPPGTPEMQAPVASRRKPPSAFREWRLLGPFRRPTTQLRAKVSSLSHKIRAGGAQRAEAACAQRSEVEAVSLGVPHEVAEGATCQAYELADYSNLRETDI

α2A-AR = molecular target: T3, α2A-AR (Homo sapiens, UniProt P08913); format: binding; details: Cos-1 membranes
T3 sequence (P08913 1-465): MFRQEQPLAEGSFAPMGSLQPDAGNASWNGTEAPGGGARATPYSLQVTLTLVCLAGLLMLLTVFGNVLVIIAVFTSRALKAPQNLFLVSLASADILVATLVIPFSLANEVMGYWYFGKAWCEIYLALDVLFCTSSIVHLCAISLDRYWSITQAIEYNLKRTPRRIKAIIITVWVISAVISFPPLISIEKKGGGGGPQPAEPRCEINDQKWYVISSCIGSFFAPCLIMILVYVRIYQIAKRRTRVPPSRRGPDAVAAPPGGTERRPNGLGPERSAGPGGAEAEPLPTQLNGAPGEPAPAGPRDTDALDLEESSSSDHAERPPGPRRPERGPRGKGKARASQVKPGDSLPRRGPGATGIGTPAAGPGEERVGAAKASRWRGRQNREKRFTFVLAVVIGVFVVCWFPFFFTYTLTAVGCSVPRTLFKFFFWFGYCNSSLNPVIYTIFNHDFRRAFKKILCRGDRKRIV

5-HT7A = 5-HT7A (Homo sapiens, UniProt P34969); assay: Psychoactive Drug Screening program GPCR binding screen, 5-HT7A
α1A-AR [4] = assay: cAMP assay and PAM assay in Rat-1 fibroblasts expressing α1A-AR; format: cell-based
α1B-AR [5] = assay: cAMP assay in Rat-1 fibroblasts expressing α1B-AR; format: cell-based; details: Cmpd-3 10^−7 to 10^−5 M
Outline: (§1)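 Rat-1 fibroblasts expressing one α1-AR subtype were plated serum-free at about 2.4 x 10^4 cells/well and rested overnight. They were preincubated 2 h at 37 °C with 10 μM propranolol, 0.1 μM rauwolscine and test compound. IBMX (100–200 μM) and NE or Epi were then added for 2 h, either as an agonist dose-response or at a fixed 10^-4 M. Cells were extracted in 0.1 M HCl for 20 min at RT, centrifuged at 1000 g, and cAMP was measured by EIA.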

α1D-AR [6] = molecular target: T2, α1D-AR; assay: cAMP assay in Rat-1 fibroblasts expressing α1D-AR; format: cell-based; details: Cmpd-3 10^−6, 10^−5 M
Outline: as §1

α1A-AR [7] = molecular target: T1, α1A-AR; assay: Total inositol phosphate assay in Rat-1 fibroblasts expressing α1A-AR; format: cell-based
α1B-AR [8] = assay: Total inositol phosphate assay, cells expressing α1B-AR; format: cell-based; details: data not shown
Outline: (§2)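 Cells expressing a single α1-AR subtype were seeded in DMEM at about 5 x 10^4 cells/well and rested overnight at 37 °C. They were labelled overnight with 3H-inositol, washed, and placed in serum-free DMEM with 10 mM LiCl (final) for 1 h. NE or Epi (one dose per well) plus test compound at one or several concentrations were added for 1 h at 37 °C. Total inositol phosphates were measured by anion-exchange chromatography.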

α1D-AR [9] = molecular target: T2, α1D-AR; assay: Total inositol phosphate assay, cells expressing α1D-AR; format: cell-based; details: data not shown
Outline: as §2

[10] = tested on: phosphorylation of CREB at Ser133; assay: p-CREB; format: cell-based; details: 10^−8 M; NE 10^−4 M; propranolol and rauwolscine present
α1A-AR [11] = molecular target: T1, α1A-AR; assay: 3H-NE binding potentiation, membranes from Rat-1 fibroblasts expressing α1A-AR
[12] = 2.6 mg/kg, q.d., PO; 3 or 6 months of dosing; 3XTG mice; ref Perez, 2021b; cited from earlier work
3XTG mice = details: 2.6 mg/kg, q.d., PO, 3 or 6 months, ref Perez, 2021b; cited from earlier work
[13] = compound 10^−5 M, absence of GTP, 125I-HEAT

5-HT7A, sequence (P34969 1-445 isoform P34969-2): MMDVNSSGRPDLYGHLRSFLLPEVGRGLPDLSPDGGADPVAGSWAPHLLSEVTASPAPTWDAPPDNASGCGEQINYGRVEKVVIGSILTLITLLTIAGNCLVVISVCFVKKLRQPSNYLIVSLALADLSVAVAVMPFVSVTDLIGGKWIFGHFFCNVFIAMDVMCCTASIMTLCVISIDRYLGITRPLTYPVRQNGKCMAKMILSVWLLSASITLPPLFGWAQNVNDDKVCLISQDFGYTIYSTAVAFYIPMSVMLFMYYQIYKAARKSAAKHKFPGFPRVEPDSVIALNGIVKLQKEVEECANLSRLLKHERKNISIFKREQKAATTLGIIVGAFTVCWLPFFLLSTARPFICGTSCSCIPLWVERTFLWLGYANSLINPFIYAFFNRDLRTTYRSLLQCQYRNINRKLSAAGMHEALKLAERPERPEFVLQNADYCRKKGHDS

CC(C)Cc1c(OCC2=NCCN2)cccc1N(C)S(C)(=O)=O.Cl [Cmpd-3, N-(3-((4,5-Dihydro-1H-imidazol-2-yl)methoxy)-2-isobutylphenyl)-N-methylmethanesulfonamide hydrochloride]
extent of inhibition of 125I-HEAT binding at α1A-AR (α1A-AR [1]; 0.5 mM GTP): could not fully inhibit; also recorded: incomplete inhibition | fraction of receptor in the high affinity state of NE in presence of compound (α1A-AR [1]; compound 10^−5 M, absence of GTP): 55% | effect on NE binding at α1A-AR (α1A-AR [1]; [13]): stabilizes the high affinity binding site of NE | effect on binding profile of Epi at α1A-AR (α1A-AR [1]; [13]): no effect | binding at α1B-AR (125I-HEAT competition) (α1B-AR [2]): did not display any binding; also recorded: does not bind | Ki (α1D-AR [3]): 30 µM | difference in binding selectivity between the α1-AR subtypes (α1D-AR [3]; α1A-AR versus α1B-/α1D-AR): 1000 fold | extent of inhibition of 3H-RX821002 binding at α2A-AR (α2A-AR): fully inhibited | Ki (5-HT7A): 6 µM | effect on Epi-mediated cAMP response at α1A-AR (α1A-AR [4]; Epi dose-response, propranolol and rauwolscine present): did not affect | PAM activity (NE-mediated cAMP potentiation, PAM assay) (α1A-AR [4]; NE 10^−4 M held constant, compound dose-response): display PAM effect | effect on NE-mediated cAMP response at α1A-AR (α1A-AR [4]; NE dose-response, propranolol and rauwolscine present): potentiated; also recorded: increases the Emax | intrinsic (basal) agonist activity, cAMP (α1A-AR [4]; compound alone, dose-response): cannot stimulate; also recorded: do not show any basal activity | effect on NE or Epi-mediated cAMP response at α1B-AR (α1B-AR [5]): no effect; also recorded: does not change the potency or the Emax | effect on NE or Epi-mediated cAMP response at α1D-AR (α1D-AR [6]): no effect; also recorded: does not change the potency or the Emax | effect on Epi-mediated inositol phosphate signal at α1A-AR (α1A-AR [7]): no effect; also recorded: does not affect | effect on NE-mediated inositol phosphate signal at α1A-AR (α1A-AR [7]): no effect; also recorded: does not affect | intrinsic (basal) agonist activity, inositol phosphate (α1A-AR [7]; compound alone, dose-response): cannot stimulate; also recorded: do not show any basal activity | effect on NE or Epi-mediated IP signal at α1B-AR (α1B-AR [8]): no effect | effect on NE or Epi-mediated IP signal at α1D-AR (α1D-AR [9]): no effect | effect on NE-mediated p-CREB levels [10]: significantly potentiated; also recorded: increases | EC50 (α1A-AR [11]): 0.1 nM | effect on systolic blood pressure [12]: failed to change | effect on long-term potentiation and cognitive behavior (3XTG mice): statistically increased
